# Bioassay records from PubChem.
# This is a sample that favours compounds with a hit; in the whole collection about 0.6% have one here.
# Rad51 HR inh – human RAD51 strand exchange inhibitors, primary screen, biochemical, fluorescence | DNA repair protein RAD51 homolog 1 (Homo sapiens), Q06609 | hRad51 DNA strand exchange, fluorescence dequenching | inhibition, % at 10 µM | actives 0.085% (n = 200,000) | AID 1385, 2008;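 active means inhibition above 40% at the single screening dose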;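 further: 0% = DMSO control wells and 100% = blanks with heterologous ssDNA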
#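 Test system: preformed human Rad51 ssDNA filaments. Compound dosing: single dose, 10 µM final compound. Incubation: filaments 15 min 37 °C, then compound 30 min. Technique: FRET fluorescence dequenching, excitation 485 nm, emission 520 nm. Read-out basis: percent inhibition from fluorescence, normalised to plate control and blank means. Benchmarks: plate controls and plate blanks.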
# PMI act satM6P – human PMI activators, high substrate, primary screen, biochemical, fluorescence intensity, near-saturating mannose 6-phosphate; activation factor at 20 µM; actives 0.34% (n = 190,000); coupled PMI enzyme assay, resazurin fluorescence, 20 min; stronger effect = higher value; 1 = untreated enzyme, 0 = substrate-free blank; AID 1216, 2008; Mannose-6-phosphate isomerase (Homo sapiens), P34949;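 active means activation factor of 2 or more at 20 µM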
# Target sequence (P34949 whole entry, looked up): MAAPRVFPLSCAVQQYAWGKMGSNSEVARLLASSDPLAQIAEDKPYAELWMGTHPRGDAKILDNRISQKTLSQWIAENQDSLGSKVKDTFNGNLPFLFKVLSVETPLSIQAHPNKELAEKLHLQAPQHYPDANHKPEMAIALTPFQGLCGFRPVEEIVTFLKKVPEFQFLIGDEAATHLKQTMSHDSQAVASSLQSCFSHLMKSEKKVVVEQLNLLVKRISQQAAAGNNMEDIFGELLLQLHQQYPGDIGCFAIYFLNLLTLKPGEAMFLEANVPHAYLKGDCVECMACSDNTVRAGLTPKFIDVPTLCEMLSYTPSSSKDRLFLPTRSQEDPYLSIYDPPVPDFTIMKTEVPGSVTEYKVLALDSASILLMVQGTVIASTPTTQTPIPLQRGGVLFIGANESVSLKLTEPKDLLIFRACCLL
#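 Test system: human phosphomannose isomerase with PGI, G6PDH, diaphorase coupling enzymes; Amount: PMI at 15 ng/mL final; Reagent: Mannose-6-phosphate 1.0 mM (near-saturating) plus 0.22 mM NADP+; Timing: 20 min, room temperature; Technique: resorufin fluorescence at Ex 544/Em 590 nm; Dosing: 20 µM single dose.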
# PMI act – activators of human PMI, primary screen, biochemical, fluorescence intensity, near-Km mannose 6-phosphate | AID 1214, 2008 | actives 0.005% (n = 190,000) | activation factor at 20 µM | purified human PMI, coupled resazurin fluorescence, 20 min; stronger effect = higher value; 1 = vehicle control, 0 substrate-free wells;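 active means activation factor of 2 or more at 20 µM, relative to plate controls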
# TNAP inh hi DEA – human TNAP enzyme inhibitors, primary screen, biochemical, luminescent, high phosphate acceptor level, uHTS; actives 0.03% (n = 200,000); Alkaline phosphatase, tissue-nonspecific isozyme (Homo sapiens), P05186; inhibition, % at 20 µM; AID 1135, 2008; purified TNAP, CDP-star luminescence, 1 M DEA;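 active means over 50% inhibition of tissue-nonspecific alkaline phosphatase at 20 µM in the single-dose screen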;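 further: plate controls were DMSO wells for no effect and EDTA-quenched wells as full inhibition for full effect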
# TNAP act hi DEA – TNAP activators at high phosphate acceptor level, primary screen, biochemical, luminescence, uHTS; Alkaline phosphatase, tissue-nonspecific isozyme (Homo sapiens), P05186; purified TNAP, CDP-star luminescence, 1 M DEA, 30 min; stronger effect = higher value; 0 = EDTA background, 1 = DMSO-only activity; activation factor at 20 µM; 200,000 tested, under 10 active; AID 1136, 2008;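 active means activation factor at least 2 at 20 µM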
#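 system = human TNAP | amount = enzyme diluted 1/800 final | reagent = 100 µM CDP-star substrate | signal = luminescent substrate turnover signal | dosing = one dose, 20 µM | benchmarks = EDTA negative control, DMSO positive control | measure = activation factor | timing = 30 min reaction, room temperature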
# TNAP inh no acc – human TNAP enzyme inhibitors, primary screen, biochemical, luminescent, no phosphate acceptor, uHTS. Alkaline phosphatase, tissue-nonspecific isozyme (Homo sapiens), P05186. purified TNAP, CDP-star luminescence, 30 min. inhibition, % at 20 µM. actives 0.26% (n = 200,000). AID 1012, 2008;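 active means tissue-nonspecific alkaline phosphatase inhibition above about 50% at 20 µM in the single-dose screen, limit read from the data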;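 further: 0% = DMSO negative control and 100% = EDTA positive control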
# * = called active by the depositor; . = no result shown.
SMILES,Rad51 HR inh,PMI act satM6P,PMI act,TNAP inh hi DEA,TNAP act hi DEA,TNAP inh no acc
COc1ccccc1NC(=O)CN1CCN(CC(=O)Nc2ccc3c(c2)OCCO3)CC1,-4.0,1.1,1,-2.4,1,-10.2
CCOC(=O)C(=O)NNc1ccc(Cl)cc1,0.7,2.5*,1.7,-4.8,1,-12.4
O=C(c1ccccc1)[C@@H]1[C@@H]2C(=O)N(c3ccc(F)cc3)C(=O)[C@@H]2C2CCCN21 (stereo partly drawn),-17.5,.,.,.,.,.
COc1ccc(/C=N/NC(=O)c2cc(-c3cccn3C)n[nH]2)cc1OC,24.0,1.1,1.1,2.8,1,94.2*
C/C(=N\NC(N)=O)c1ccc(-n2ccnc2)cc1,8.1,1.1,1.1,-3.7,1,-0.9
O=c1oc(-c2ccccc2)nc2c1cnn2-c1ccccc1,4.7,1,1,-6.5,1.1,-11.0
O=CN1CCc2scc[n+]2-c2ccccc21,1.6,1,0.9,0.2,1,-5.2
Cc1c(CN2CCc3c([nH]c4ccccc34)C2C2CCCCC2)cnn1C (stereo not drawn),-15.6,1,1,-7.5,1.1,-10.3
C/C(=N\Nc1ccc(C(=O)O)cc1)c1ccc(-n2ccnc2)cc1,6.3,2*,1.6,-3.8,1,-8.9
NC(=O)CSc1nnc(-c2ccncc2)n1CCc1ccccc1,-1.8,1,1.1,-9.1,1.1,-1.7
COC(=O)c1cc2c(C)cc3ccc(C)cn3c-2c1C(=O)OC,-17.9,1.4,1.1,-0.2,1,-8.6
CCOC(=O)c1sc(NC(=O)CSc2nc(C)cc(-c3ccccc3)n2)c(C#N)c1C,3.4,0.7,0.4,-1.4,1,-9.5
Cn1cccc1-c1cc(C(=O)N/N=C/c2cccc(O)c2)[nH]n1,1.5,0.9,1,7.0,0.9,95.8*
O=C(c1ccc(Cl)cc1)c1oc2ccccc2c1CS(=O)c1ccccc1 (stereo not drawn),4.2,2.2*,1.3,-2.6,1,-4.9
Cc1cc(NC(=O)COC(=O)C2=COCCO2)c([N+](=O)[O-])cc1C,-0.1,0.9,0.9,-2.4,1,-10.8
O=C1CCC2(CC1)NC(=O)N(c1ccccc1)N2,2.0,2.6*,1.7,0.5,1,-7.6
CSc1n[nH]c(NCc2cccs2)n1,0.6,1,0.9,-4.8,1,55.7*
O=C1NN(c2ccccc2)C(=O)/C1=C\c1ccc(-c2cc([N+](=O)[O-])ccc2O)o1,13.9,0.9,0.9,44.2,0.6,51.8*
O=c1[nH]c(C(Cl)Cl)nc2sc3c(c12)CCN(Cc1ccccc1)C3,-64.2,2.6*,1.8,-2.1,1,-4.8
COc1cc(O)c(C(CCN2CCCC(C)C2)c2ccc3c(c2)OCO3)c(OC)c1 (stereo not drawn),-27.2,.,.,.,.,.
CCOC(=O)C1=C2NC(=O)c3ccccc3N2C(=O)C1,-16.3,2*,1.6,1.0,1,-9.4
COc1ccccc1-c1nnc2n1N=C(c1ccc(O)c(O)c1)CS2,-6.1,0.9,0.6,4.4,1,66.7*
COC(=O)c1cc(-c2ccc(OC)c(OC)c2)n[nH]1,-6.7,0.9,0.9,0.0,1,8.6
O=C(CN1C(=O)c2ccccc2C1=O)Nc1ccccc1C(=O)N1CCCC1,-1.2,1,0.9,-7.0,1.1,-14.6
C=C1c2cc(OC)ccc2NC(=O)N1CC,-1.0,2*,1.5,0.5,1,-7.8
SMILES,Rad51 HR inh,PMI act satM6P,PMI act,TNAP inh hi DEA,TNAP act hi DEA,TNAP inh no acc
C#CCN(C(=O)Nc1ccccc1)c1ccccc1,-24.3,1.2,1.2,-4.6,1,0.7
Cc1ccc(S(=O)(=O)N2CCOCC(=O)NCCOCCNC(=O)COCC2)cc1,1.7,1,1.1,-4.7,1,-14.4
Nc1ccc(S(=O)(=O)NNC(=O)C(=O)NNc2ccccc2)cc1,-2.4,2.3*,1.6,4.0,1,17.9
CC(C)(O)C1Cc2cc(/C=C/C(=O)O)c(O)cc2O1 (stereo not drawn),-1.7,0.1,0.1,-9.2,1.1,-9.7
N=C(N)SCc1ccccn1,.,1.5,1.3,-1.8,1,51.2*
CC(C)Cc1cc(C(=O)N2CCC(N3CCC(C(=O)N4CCCC4)CC3)CC2)n[nH]1,-2.6,1,1,-5.7,1.1,86.8*
N#Cc1ccccc1NC(=O)C1SC(=Nc2ccccc2)C(C(=O)Nc2ccc(Cl)cc2)=C1N (stereo not drawn),-2.9,2.3*,1.8,-2.6,1,-9.1
CCCOc1ccccc1N/C(N)=N/c1nc(C)cc(C)n1,-3.2,1,1,-4.2,1,-8.4
COC(=O)COc1ccc(S(=O)(=O)NCCC2=CCCCC2)cc1C,45.2*,1,0.9,-9.0,1.1,-10.5
O=C(O)C1C2CCC(C2)C1C(=O)NCCC1=CCCCC1 (stereo not drawn),-3.7,1,1,-4.7,1,-10.2
C/C(=N\Nc1ccc(S(=O)(=O)Nc2ccccc2)cc1[N+](=O)[O-])c1ccc(N2CCOCC2)cc1,-9.9,1,0.9,19.0,0.8,24.8
Fc1cccc(C2NN=C(c3ccccc3)S2)c1 (stereo not drawn),-3.0,1.6,1.3,2.3,1,-15.7
CCC1(c2ccc(Cl)cc2)NC(=S)N(c2ccc(C)cc2)N1 (stereo not drawn),-40.9,1.9,1.3,2.7,1,8.3
O=C(CCc1ccc(S(=O)(=O)NCCc2ccccc2)cc1)N1CCN(Cc2ccc3c(c2)OCO3)CC1,1.1,0.9,0.9,-8.6,1.1,4.3
CCC(CC)c1nn2c(N)c(/C=C3\C=Nc4ccccc43)c(=O)nc2s1,-0.2,.,.,.,.,.
CC1Nc2nc(N(C)C)[nH]c(=O)c2NC1C (stereo not drawn),6.2,2.7*,1.8,-1.8,1,-6.9
COc1ccc(C(C)=O)cc1COc1ccc(F)cc1,11.5,0.9,0.8,-0.6,1,-8.1
O=C(Oc1ccc(/C=N/Nc2ccccc2)cc1)c1ccccc1,-3.7,2.3*,1.5,-2.6,1,-7.2
